Active and inactive are the calls of the source. The calls are words filed in the database; no cut-off is given here. Positions of bridges follow the written chain, without caps; N, C: chain ends. Non-standard residues stand in square brackets, D forms with d. Residues, ends and D or L forms follow the SMILES beside them. Chains are numbered I, II in the order given. Nle = CCCC[C@H](N)C(=O)O
Columns and labels:
[1] = molecular target: T1, Neuronal acetylcholine receptor subunit alpha-7 (Homo sapiens, UniProt P36544); experiment: Negative allosteric modulation activity at alpha7 nAChR in human SH-SY5Y cells assessed as inhibition of choline induced intracellular calcium by FLIPR assay; assay type: cell-based
T1 sequence (P36544 whole entry): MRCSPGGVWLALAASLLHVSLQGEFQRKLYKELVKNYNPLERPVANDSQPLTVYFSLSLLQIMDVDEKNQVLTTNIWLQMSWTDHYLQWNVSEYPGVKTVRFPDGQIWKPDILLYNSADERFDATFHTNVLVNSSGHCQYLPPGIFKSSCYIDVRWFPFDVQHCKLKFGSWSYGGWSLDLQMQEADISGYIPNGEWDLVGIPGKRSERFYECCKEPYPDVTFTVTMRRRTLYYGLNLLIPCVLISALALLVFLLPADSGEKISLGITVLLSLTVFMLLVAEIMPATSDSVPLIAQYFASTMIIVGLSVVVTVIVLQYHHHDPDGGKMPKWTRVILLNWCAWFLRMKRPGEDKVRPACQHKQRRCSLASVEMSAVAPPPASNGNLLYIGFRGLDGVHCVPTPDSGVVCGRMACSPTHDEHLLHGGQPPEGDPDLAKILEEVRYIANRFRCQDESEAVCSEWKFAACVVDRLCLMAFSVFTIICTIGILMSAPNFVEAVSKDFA

[2] = molecular target: Acetylcholine-binding protein (Lymnaea stagnalis, UniProt P58154); experiment: Displacement of [3H]-epibatidine from recombinant Lymnaea stagnalis Acetylcholine-binding protein by radioligand binding assay
Chain of Acetylcholine-binding protein (P58154 whole entry): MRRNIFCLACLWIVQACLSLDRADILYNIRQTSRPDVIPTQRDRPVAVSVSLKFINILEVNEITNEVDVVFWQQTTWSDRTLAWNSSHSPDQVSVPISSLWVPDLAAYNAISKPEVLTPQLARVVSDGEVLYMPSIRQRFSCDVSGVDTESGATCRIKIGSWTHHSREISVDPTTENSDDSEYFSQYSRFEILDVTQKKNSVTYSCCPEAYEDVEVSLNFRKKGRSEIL
Outline: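 Competition binding: peptide concentration series against [3H]-epibatidine bound to recombinantly expressed Ls-AChBP; IC50 taken from concentration–response curves of displacement. Values are means ± SEM of triplicates from three independent experiments.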

[3] = molecular target: Acetylcholine-binding protein (Lymnaea stagnalis) (UniProt P58154); experiment: Displacement of [3H]-epibatidine from recombinant Lymnaea stagnalis Acetylcholine-binding protein assessed as inhibition of [3H]-epibatidine binding by radioligand saturation binding assay; details: filed as negative allosteric modulator
Chain of Acetylcholine-binding protein (Lymnaea stagnalis) (P58154 whole entry): as above
Outline: (§1)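 Saturation binding of [3H]-epibatidine to recombinantly expressed Ls-AChBP was run without peptide and with a fixed peptide concentration (20 μM or 40 μM, depending on the peptide). Data are means ± SEM of triplicates from three independent experiments.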

[4] = molecular target: Acetylcholine-binding protein (Lymnaea stagnalis) (UniProt P58154); experiment: Displacement of [3H]-epibatidine from recombinant Lymnaea stagnalis Acetylcholine-binding protein assessed as inhibition of [3H]-epibatidine binding at 20 uM by radioligand saturation binding assay; outline: as §1
[5] = molecular target: T1, Neuronal acetylcholine receptor subunit alpha-7; experiment: Negative allosteric modulation activity at alpha7 nAChR in human SH-SY5Y cells assessed as fold change in inhibition of choline induced intracellular calcium by FLIPR assay relative to CTD(21-50); assay type: cell-based; details: filed as negative allosteric modulator
[6] = molecular target: Acetylcholine-binding protein (Lymnaea stagnalis) (UniProt P58154); experiment: Displacement of [3H]-epibatidine from recombinant Lymnaea stagnalis Acetylcholine-binding protein assessed as inhibition of [3H]-epibatidine binding at 40 uM by radioligand saturation binding assay; outline: as §1
[7] = molecular target: Acetylcholine-binding protein (Lymnaea stagnalis) (UniProt P58154); experiment: Displacement of [3H]-epibatidine from recombinant Lymnaea stagnalis Acetylcholine-binding protein assessed as fold change in inhibition of [3H]-epibatidine binding by radioligand binding assay relative to CTD(21-50); details: filed as negative allosteric modulator
Outline: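 Competition binding: peptides displaced [3H]-epibatidine from recombinantly expressed Lymnaea stagnalis AChBP. IC50 came from concentration–response curves. The ratio is each peptide's IC50 divided by the IC50 of the CTD(21–50) reference. Data are means ± SEM of triplicates from three independent experiments.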

CC[C@H](C)[C@@H]1NC(=O)[C@H](CC(N)=O)NC(=O)[C@H]([C@@H](C)O)NC(=O)[C@H](CCCNC(=N)N)NC(=O)[C@H](CC(=O)O)NC(=O)[C@H](CO)NC(=O)[C@@H]2CCCN2C(=O)[C@H](Cc2c[nH]c3ccccc23)NC(=O)CNC(=O)[C@H](CCCNC(=N)N)NC(=O)[C@@H](N)CSSC[C@H](N)C(=O)N[C@@H]([C@@H](C)CC)C(=O)N[C@@H]([C@@H](C)CC)C(=O)N[C@@H](CC(N)=O)C(=O)N[C@@H]([C@@H](C)O)C(=O)N[C@@H](CCCNC(=N)N)C(=O)N[C@@H](CC(=O)O)C(=O)N[C@@H](CO)C(=O)N2CCC[C@H]2C(=O)N[C@@H](Cc2c[nH]c3ccccc23)C(=O)NCC(=O)N[C@@H](CCCNC(=N)N)C(=O)N[C@H](C(=O)O)CSSC[C@@H](C(=O)O)NC(=O)[C@H]([C@@H](C)CC)NC1=O (I: H-CIINTRDSPWGRC-OH / II: H-CRGWPSDRTNIIC-OH; disulfide I:1-II:1, I:13-II:13)
IC50 [1]: 46 µM

CC[C@H](C)[C@@H]1NC(=O)[C@H](CC(N)=O)NC(=O)[C@H]([C@@H](C)O)NC(=O)[C@H](CCCNC(=N)N)NC(=O)[C@H](CC(=O)O)NC(=O)[C@H](CO)NC(=O)[C@@H]2CCCN2C(=O)[C@H](Cc2c[nH]c3ccccc23)NC(=O)CNC(=O)[C@H](CCCNC(=N)N)NC(=O)[C@@H](N)CSSC[C@H](NC(=O)[C@H](CCC(=O)O)NC(=O)[C@H](CO)NC(=O)[C@H](CCC(=O)O)NC(=O)[C@H](CC(=O)O)NC(=O)[C@@H](N)CC(=O)O)C(=O)N[C@@H]([C@@H](C)CC)C(=O)N[C@@H]([C@@H](C)CC)C(=O)N[C@@H](CC(N)=O)C(=O)N[C@@H]([C@@H](C)O)C(=O)N[C@@H](CCCNC(=N)N)C(=O)N[C@@H](CC(=O)O)C(=O)N[C@@H](CO)C(=O)N2CCC[C@H]2C(=O)N[C@@H](Cc2c[nH]c3ccccc23)C(=O)NCC(=O)N[C@@H](CCCNC(=N)N)C(=O)N[C@H](C(=O)O)CSSC[C@@H](C(=O)N[C@@H](CCC(=O)O)C(=O)N[C@@H](CO)C(=O)N[C@@H](CCC(=O)O)C(=O)N[C@@H](CC(=O)O)C(=O)N[C@@H](CC(=O)O)C(=O)O)NC(=O)[C@H]([C@@H](C)CC)NC1=O (I: H-CRGWPSDRTNIICESEDD-OH / II: H-DDESECIINTRDSPWGRC-OH; disulfide I:1-II:6, I:13-II:18)
IC50 [1]: 35 µM

CCCC[C@@H]1NC(=O)[C@H](CO)NC(=O)CNC(=O)[C@@H](NC(=O)[C@H](CCCC)NC(=O)[C@H](CCCNC(=N)N)NC(=O)[C@@H](N)[C@@H](C)O)CSSC[C@@H]2NC(=O)[C@H]([C@@H](C)O)NC(=O)[C@@H]3CSSC[C@@H](C(=O)N4CCC[C@H]4C(=O)NCC(=O)O)NC(=O)[C@H](CO)NC(=O)[C@H](CSSC[C@H](NC(=O)[C@H](CO)NC1=O)C(=O)N1CCC[C@H]1C(=O)N[C@@H](CCCNC(=N)N)C(=O)N[C@@H](CC(N)=O)C(=O)NCC(=O)N3)NC(=O)CNC(=O)[C@H](Cc1cnc[nH]1)NC(=O)CNC(=O)[C@H](CCCNC(=N)N)NC(=O)[C@H](CCCNC(=N)N)NC(=O)[C@H](Cc1c[nH]c3ccccc13)NC(=O)[C@H](Cc1cnc[nH]1)NC(=O)[C@H](Cc1ccc(O)cc1)NC(=O)[C@H](C(C)C)NC2=O (H-TR[Nle]CGS[Nle]SCPRNGCTCVYHWRRGHGCSCPG-OH; disulfide 4-16, 9-26, 14-28)
IC50 [2]: 20 µM | Activity [3]: Active | IC50 [1]: 0.176 µM | inhibition [4]: 20%

CCCC[C@@H]1N[C@@H](CO)C(=O)NCC(=O)N[C@H]2CSSC[C@@H]3NC(=O)[C@H](C(C)C)NC(=O)[C@H](Cc4ccc(O)cc4)NC(=O)[C@H](Cc4cnc[nH]4)NC(=O)[C@H](Cc4c[nH]c5ccccc45)NC(=O)[C@H](CCCNC(=N)N)NC(=O)[C@H](CCCNC(=N)N)NC(=O)CNC(=O)[C@H](Cc4cnc[nH]4)NC(=O)CNC(=O)[C@@H]4CSSC[C@H](NC(=O)[C@@H]5CCCN5C(=O)[C@H](CCCNC(=N)N)NC(=O)[C@H](CC(N)=O)NC(=O)CNC(=O)[C@H](CSSC[C@H](NC(=O)[C@@H]5CCCN5C(=O)CN)C(=O)N[C@@H](CO)C(=O)N4)NC(=O)[C@H]([C@@H](C)O)NC3=O)C(=O)N[C@@H](CSSC[C@@H](C(=O)O)NC(=O)[C@H](CCCNC(=N)N)NC(=O)[C@H]([C@@H](C)O)NC(=O)[C@H](CCCNC(=N)N)N[C@@H](CCCC)C(=O)NC2=O)C(=O)NC1=O
IC50 [2]: 10 µM | fold change (FC) [5]: 8 | Activity [3]: Active | IC50 [1]: 0.023 µM | inhibition [6]: 29% | fold change (FC) [7]: 2
